Reference: ChEMBL document CHEMBL1144570, “C6-(N,N-butyl-methyl-heptanamide) derivatives of estrone and estradiol as inhibitors of type 1 17beta-hydroxysteroid dehydrogenase: Chemical synthesis and biological evaluation” (2007)
Activity calls are given as the source filed them. The rule behind the calls is not given here.

Assays:
[1] = biological target: T1, 17-beta-hydroxysteroid dehydrogenase type 1 (Homo sapiens) (UniProt P14061); assay: Inhibition of 17beta-HSD1 over-expressed in intact HEK293 cells; assay type: cell-based
T1 sequence (whole entry): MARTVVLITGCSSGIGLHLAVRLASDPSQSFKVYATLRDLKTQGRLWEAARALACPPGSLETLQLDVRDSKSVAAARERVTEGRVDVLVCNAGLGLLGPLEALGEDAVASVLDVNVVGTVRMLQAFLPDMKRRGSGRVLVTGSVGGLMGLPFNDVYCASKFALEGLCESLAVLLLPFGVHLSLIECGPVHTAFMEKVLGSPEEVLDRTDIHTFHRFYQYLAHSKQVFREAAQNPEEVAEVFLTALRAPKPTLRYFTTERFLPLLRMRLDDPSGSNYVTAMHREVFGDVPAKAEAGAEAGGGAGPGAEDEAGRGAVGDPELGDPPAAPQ
Summary of the method: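 Transfected HEK-293 cells overexpressing type 1 17β-HSD, plated at 5000 cells/well, given ethanolic inhibitor solutions and incubated 24 h. [4-14C]-E1 (60 nM) then added for 15 min. Labelled E1 and E2 extracted from medium and quantified, giving percent inhibition of E1→E2 reduction at 10, 1 and 0.1 μM. Mean of five experiments in quadruplicate.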

T47D [2] = assay: Decrease in cell growth of estrogen-starved ER expressing T47D cells after 10 days relative to control; assay type: functional, cell-based; conditions: Homo sapiens
Summary of the method: (§1)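 Cells were moved to medium with insulin (50 ng/mL) and 5% dextran-coated charcoal-treated FBS to remove estrogens, then seeded at 3000 cells/well. After 48 h, inhibitor dilutions in growth medium were added, with medium replaced every 2 days. Cells were grown 10 days in triplicate. Growth was read with the CellTiter 96 AQueous assay and expressed as % of control (100%).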

[3] = biological target: T1, 17-beta-hydroxysteroid dehydrogenase type 1 (Homo sapiens); assay: Inhibition of 17beta-HSD1 overexpressed in homogenated HEK293 cells at 1 uM; assay type: cell-based
Summary of the method: (§2)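 Homogenate of HEK-293 cells overexpressing type 1 17β-HSD. Reductive conversion of E1 (100 nM) to E2 with NADH cofactor. Percent inhibition from one run in triplicate, SD < ±5%.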

[4] = biological target: T1, 17-beta-hydroxysteroid dehydrogenase type 1 (Homo sapiens); assay: Inhibition of 17beta-HSD1 over-expressed in homogenated HEK293 cells at 0.1 uM; assay type: cell-based; summary of the method: as §2
[5] = biological target: T1, 17-beta-hydroxysteroid dehydrogenase type 1 (Homo sapiens); assay: Inhibition of 17beta-HSD1 over-expressed in intact HEK293 cells at 10 uM; assay type: cell-based
Summary of the method: (§3)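 Transfected HEK-293 cells expressing type 1 17β-HSD were plated at 5000 cells/well. Inhibitors were added in ethanol and incubated 24 h. [4-14C]-E1 (60 nM) was then added for 15 min. Labelled E1 and E2 were extracted from the medium and quantified. Values are the mean of five experiments in quadruplicate, SD < ±8%.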

[6] = biological target: T1, 17-beta-hydroxysteroid dehydrogenase type 1 (Homo sapiens); assay: Inhibition of 17beta-HSD1 over-expressed in intact HEK293 cells at 1 uM; assay type: cell-based; summary of the method: as §3
[7] = biological target: T1, 17-beta-hydroxysteroid dehydrogenase type 1 (Homo sapiens); assay: Inhibition of 17beta-HSD1 over-expressed in intact HEK293 cells at 0.1 uM; assay type: cell-based; summary of the method: as §3
[8] = biological target: T1, 17-beta-hydroxysteroid dehydrogenase type 1 (Homo sapiens); assay: Inhibition of 17beta-HSD1 over-expressed in intact T47D cells at 10 uM; assay type: cell-based
Summary of the method: (§4)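 Intact T-47D cells, which express endogenous type 1 17β-HSD, were seeded at 3×10^4 cells/well in proliferation assay medium. After 48 h, [4-14C]-E1 (60 nM) and inhibitor in ethanol (0.5% v/v) were added in fresh medium for 24 h. Labelled E1 and E2 were extracted and quantified. Values are the mean of two experiments in triplicate, SD < ±5%.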

[9] = biological target: T1, 17-beta-hydroxysteroid dehydrogenase type 1 (Homo sapiens); assay: Inhibition of 17beta-HSD1 over-expressed in intact T47D cells at 1 uM; assay type: cell-based; summary of the method: as §4
[10] = biological target: T1, 17-beta-hydroxysteroid dehydrogenase type 1 (Homo sapiens); assay: Inhibition of 17beta-HSD1 over-expressed in intact T47D cells at 0.1 uM; assay type: cell-based; summary of the method: as §4
[11] = biological target: T2, 3-keto-steroid reductase/17-beta-hydroxysteroid dehydrogenase 7 (Homo sapiens) (UniProt P56937); assay: Inhibition of 17beta-HSD7 over-expressed in intact HEK293 cells at 10 uM; assay type: cell-based
T2 sequence (whole entry): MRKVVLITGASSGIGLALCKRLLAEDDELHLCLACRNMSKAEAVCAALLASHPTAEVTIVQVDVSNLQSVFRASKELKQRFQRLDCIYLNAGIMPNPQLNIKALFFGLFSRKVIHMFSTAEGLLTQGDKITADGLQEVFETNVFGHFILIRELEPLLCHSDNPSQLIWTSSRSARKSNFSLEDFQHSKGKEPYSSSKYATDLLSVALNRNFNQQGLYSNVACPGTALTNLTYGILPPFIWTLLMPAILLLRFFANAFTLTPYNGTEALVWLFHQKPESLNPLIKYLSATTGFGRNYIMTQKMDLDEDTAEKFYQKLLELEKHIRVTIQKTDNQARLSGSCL
Summary of the method: (§5)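 Intact transfected HEK-293 cells expressing type 7 17β-HSD. Inhibition of reductive conversion of E1 (60 nM) to E2. One run in triplicate, SD < ±5%.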

[12] = biological target: T2, 3-keto-steroid reductase/17-beta-hydroxysteroid dehydrogenase 7 (Homo sapiens); assay: Inhibition of 17beta-HSD7 over-expressed in intact HEK293 cells at 1 uM; assay type: cell-based; summary of the method: as §5
[13] = biological target: T3, Very-long-chain 3-oxoacyl-CoA reductase (Homo sapiens) (UniProt Q53GQ0); assay: Inhibition of 17beta-HSD12 over-expressed in intact HEK293 cells at 10 uM; assay type: cell-based
T3 sequence (whole entry): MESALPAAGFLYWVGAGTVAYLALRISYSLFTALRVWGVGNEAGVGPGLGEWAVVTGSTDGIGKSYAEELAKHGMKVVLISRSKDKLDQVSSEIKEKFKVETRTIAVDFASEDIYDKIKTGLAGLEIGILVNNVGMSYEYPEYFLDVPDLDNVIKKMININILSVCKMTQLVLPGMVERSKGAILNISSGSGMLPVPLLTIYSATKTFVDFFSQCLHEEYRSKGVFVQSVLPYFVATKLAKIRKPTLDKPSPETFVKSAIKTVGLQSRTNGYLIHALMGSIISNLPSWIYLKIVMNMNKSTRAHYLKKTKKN
Summary of the method: (§6)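 Transfected HEK-293 cells expressing type 12 17β-HSD were plated at 1.5×10^5 cells/well. Inhibitor in ethanol plus [4-14C]-E1 (60 nM) were added in fresh medium for 24 h. E1 to E2 conversion was quantified after steroid extraction. Values are the mean of two experiments in triplicate, SD < ±5%.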

[14] = biological target: T3, Very-long-chain 3-oxoacyl-CoA reductase (Homo sapiens); assay: Inhibition of 17beta-HSD12 over-expressed in intact HEK293 cells at 1 uM; assay type: cell-based; summary of the method: as §6
MCF7 [15] = assay: Decrease in cell growth of estrogen-starved ER expressing MCF7 cells at 1 uM relative to control after 10 days; assay type: functional, cell-based; conditions: Homo sapiens; summary of the method: as §1
MCF7 [16] = assay: Increase in cell growth of estrogen-starved ER expressing MCF7 cells at 1 uM relative to control after 10 days; assay type: functional, Homo sapiens; summary of the method: as §1
MCF7 [17] = assay: Increase in cell growth of estrogen-starved ER expressing MCF7 cells at 0.01 uM relative to control after 10 days; assay type: functional, Homo sapiens; summary of the method: as §1
T47D [18] = assay: Increase in cell growth of estrogen-starved ER expressing T47D cells at 0.01 uM relative to control after 10 days; assay type: functional, Homo sapiens; summary of the method: as §1
T47D [19] = assay: Effect on cell proliferation of estrogen-starved ER expressing T47D cells at 1 uM relative to control after 10 days; assay type: functional, cell-based; conditions: Homo sapiens; summary of the method: as §1
T47D [20] = assay: Increase in cell growth of estrogen-starved ER expressing T47D cells at 1 uM relative to control after 10 days; assay type: functional, cell-based; conditions: Homo sapiens; summary of the method: as §1
T47D [21] = assay: Increase in cell growth of estrogen-starved ER expressing T47D cells at 0.1 uM relative to control after 10 days; assay type: functional, Homo sapiens; summary of the method: as §1
MCF7 [22] = assay: Increase in cell growth of estrogen-starved ER expressing MCF7 cells at 10 nM relative to control after 10 days; assay type: functional, Homo sapiens; summary of the method: as §1
T47D [23] = assay: Increase in cell growth of estrogen-starved ER expressing T47D cells at 10 nM relative to control after 10 days; assay type: functional, Homo sapiens; summary of the method: as §1

SMILES	Activity [1]	inhibition [3]	inhibition [4]	inhibition [5]	inhibition [6]	inhibition [7]	inhibition [8]	inhibition [9]	inhibition [10]	inhibition [11]	inhibition [12]	inhibition [13]	inhibition [14]	further results
C[C@]12CC[C@@H]3c4ccc(O)cc4C(=O)C[C@H]3[C@@H]1CC[C@@H]2O	inactive													
C[C@]12CC[C@@H]3c4ccc(O)cc4C=C[C@H]3[C@@H]1CC[C@@H]2O	inactive													
CCCCN(C)C(=O)CCCCCC[C@@H]1C[C@@H]2[C@H](CC[C@]3(C)[C@@H](O)CC[C@@H]23)c2ccc(O)cc21		46%	15%	49%	21%	11%	95%	82%	29%	27%	0%	30%	1%	Activity (T47D [2]): Active
CCCCN(C)C(=O)CCCCCC[C@H]1C[C@@H]2[C@H](CC[C@]3(C)C(=O)CC[C@@H]23)c2ccc(O)cc21		16%	3%	14%	5%	3%	71%	19%	7%	29%	5%	44%	3%	
CCCCN(C)C(=O)CCCCCC[C@@H]1C[C@@H]2[C@H](CC[C@]3(C)C(=O)CC[C@@H]23)c2ccc(O)cc21		23%	12%	31%	20%	8%	92%	57%	19%	31%	7%	40%	0%	Activity (MCF7 [15]): Active
CCCCN(C)C(=O)CCCCCC[C@H]1C[C@@H]2[C@H](CC[C@]3(C)[C@@H](O)CC[C@@H]23)c2ccc(O)cc21		17%	9%	15%	11%	3%	74%	21%	9%	24%	11%	30%	1%	
CCCCN(C)C(=O)CCCCCC[C@@H]1C[C@@H]2[C@H](CC[C@]3(C)[C@@H](O)CC[C@@H]23)c2cc(OC)c(O)cc21				28%	15%	13%	81%	32%	11%	17%	0%	22%	0%	Activity (MCF7 [16]): 1.1; Activity (MCF7 [17]): 1.7; Activity (T47D [18]): 2.3; Activity (T47D [19]): inactive
C[C@]12CC[C@@H]3c4ccc(O)cc4[C@H](O)C[C@H]3[C@@H]1CC[C@@H]2O	inactive													
C[C@]12CC[C@H]3C(=CCc4cc(O)ccc43)[C@@H]1CC[C@@H]2O	inactive													
CCCCN(C)C(=O)CCCCCS[C@@H]1C[C@@H]2[C@H](CC[C@]3(C)[C@@H](O)CC[C@@H]23)c2ccc(O)cc21		74%	33%	63%	45%	11%	95%	82%	31%	25%	9%	22%	0%	Activity (T47D [20]): Active; Activity (T47D [21]): 2.3; Activity (T47D [18]): 2.3
C[C@]12CC[C@@H]3c4ccc(O)cc4CC[C@H]3[C@@H]1CC[C@@H]2O [ESTRADIOL]														Activity (MCF7 [22]): 1.8; Activity (T47D [23]): 3
C[C@]12CC[C@@H]3c4ccc(O)cc4CC[C@H]3[C@@H]1CCC2=O		59%	19%	83%	38%	8%	93%	85%	36%	0%	0%	0%	0%	
